The source of these data is ChEMBL document CHEMBL1129996, “1-Aryl-3,5-dihydro-4H-2,3-benzodiazepin-4-ones: novel AMPA receptor antagonists” (J Med Chem, 1997).

Several values for one entry are separate records, joined by “and”; a condition that tells them apart may be missing. Equal entries are not always repeated. Some results are limits rather than exact numbers.

A short description of data set [1]: Relative lipophilicity of compound. In kind it is physicochemical. As to conditions: reversed-phase TLC, acetone/water 2:1. In outline:
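Reversed-phase TLC type lipophilicity: plates dried 105 °C 1 h, mobile phase acetone:water 2:1, 1 µL of 3 mg/mL CHCl3 solution spotted; five runs with varied positions, mean Rf converted as Rm = log[(1/Rf) - 1].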

Data set [2] deals with Mus musculus. The data set is described as follows: Anticonvulsant activity against clonic phase of the audiogenic seizures in DBA / 2 mice 30 min after ip administration at a dose range 10-120 uM/kg. The format is functional. As to conditions: 0.5 h. An outline of the steps: (§1)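 Groups of 10 DBA/2 mice of either sex; drug ip (0.1 mL/10 g) as fresh solution in 50% DMSO/50% saline, 30 min before auditory stimulation (12-16 kHz, 109 dB, 60 s or until tonic extension) under perspex dome after 60 s habituation. Latency and incidence of wild running, clonic and tonic phases scored; ED50 (95% confidence limits) by Litchfield-Wilcoxon.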

Data set [3] can be described thus: Motor toxicity in 50% of mice on locomotion assessed by Rotarod test following 30 min ip administration. In kind it is organism-based. The settings on record: mouse, in vivo. An outline of the steps:
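Male Swiss mice (20-26 g, 48-54 days), groups of 10, trained on rotarod (3 cm, 8 rpm); tested 30 min after ip dosing. Impairment = failure to stay on for 2 min; TD50 (95% confidence limits) by Litchfield-Wilcoxon.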

For data set [4], the system named is Mus musculus. The data set is described as follows: Anticonvulsant activity against the maximal electroshock in Swiss mice after 45 minutes pretreatment at a dose range 10-150 uM/kg. The format is functional. An outline of the steps:
(§2)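 Swiss mice dosed ip in 50% DMSO/50% saline 45 min before ear-clip electroshock (50 mA, 20 ms pulses, 35 Hz, 400 ms). Protection = abolition of tonic hindlimb extension. Usually 4-5 doses with 8-10 mice each; ED50 (95% confidence limits) by Litchfield-Wilcoxon.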

Data set [5] concerns Mus musculus. The data set is described as follows: Anticonvulsant activity against tonic phase of the audiogenic seizures in DBA / 2 mice 30 min after ip administration at a dose range 10-120 uM/kg. As to conditions: 0.5 h. In kind it is functional. An outline of the steps:
as §1

In data set [6] the test system is Mus musculus. The data set is described as follows: Pentylenetetrazole-induced seizures in Swiss mice after 45 min pretreatment at a dose range 10-150 uM/kg. In kind it is functional.
For data set [7], the species on record is Mus musculus. The data set can be described thus: Audiogenic seizures after concomitant treatment with Flumazenil (8.24 uM) in DBA / 2 mice tonic phase. In kind it is functional.
Data set [8] concerns Mus musculus. The data set is described as follows: Audiogenic seizures after pretreatment with Aniracetam in DBA / 2 mice clonic phase at a dose range of 33-300 uM/kg. In kind it is functional. An outline of the steps:
(§3)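 DBA/2 mice pretreated with aniracetam 50 nmol icv 60 min before auditory testing, with ip 2,3-benzodiazepine; audiogenic clonic and tonic phases scored; ED50 by Litchfield-Wilcoxon.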

Data set [9] deals with Mus musculus. The data set can be described thus: Anticonvulsant activity against the tonic seizures induced by icv injection of AMPA in DBA / 2 mice at a dose range of 10-200 uM/kg. The format is functional. The settings on record: central.
The subject of data set [10] is Mus musculus. The data set is described as follows: Pentylenetetrazole-induced seizures in Swiss mice after 45 min pretreatment at a dose range 10-100 uM/kg. The format is functional. In outline:
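Male Swiss mice (20-26 g), compound ip in 50% DMSO/50% saline 45 min before sc pentylenetetrazole at CD97 (85 mg/kg), then observed 30 min. Protection is absence of clonic spasms lasting at least 5 s. Typically 4-5 doses, 8-10 mice per dose. ED50 with 95% confidence limits by Litchfield and Wilcoxon.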

The species named for data set [11] is Mus musculus. The data set can be described thus: Audiogenic seizures after concomitant treatment with Flumazenil (24.72 uM) in DBA / 2 mice clonic phase. In kind it is functional.
For data set [12], the system named is Mus musculus. The data set is described as follows: Anticonvulsant activity against the maximal electroshock in Swiss mice after 45 minutes pretreatment at a dose range 10-100 uM/kg. The format is functional. In outline:
as §2

In data set [13] the test system is Mus musculus. The data set is described as follows: Anticonvulsant activity against the clonic seizures induced by icv injection of AMPA in DBA / 2 mice at a dose range of 10-200 uM/kg. The format is functional. As to conditions: central.
The species named for data set [14] is Mus musculus. The data set can be described thus: Audiogenic seizures after concomitant treatment with Flumazenil (24.72 uM) in DBA / 2 mice tonic phase. The format is functional.
Data set [15] has as its system Mus musculus. The data set is described as follows: Audiogenic seizures after pretreatment with Aniracetam in DBA / 2 mice tonic phase at a dose range of 33-300 uM/kg. In kind it is functional. An outline of the steps: as §3
Data set [16] is filed under the species Mus musculus. The data set can be described thus: Audiogenic seizures after concomitant treatment with Flumazenil (8.24 uM) in DBA / 2 mice clonic phase. The format is functional.
Data set [17] can be described thus: Therapeutic index it is the ratio between TD50 and ED50 (from the clonic phase of the audiogenic seizures). The settings on record: read-out: TI. An outline of the steps:
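Therapeutic index computed as rotarod TD50 divided by ED50 for the clonic phase of audiogenic seizures in DBA/2 mice.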

The test system of data set [18] is Mus musculus. The data set can be described thus: Anticonvulsant activity against tonic phase of the audiogenic seizures in DBA / 2 mice 30 min after ip administration at a dose range 10-100 uM/kg. In kind it is functional. As to conditions: 0.5 h. An outline of the steps: as §1
The subject of data set [19] is Mus musculus. The data set is described as follows: Anticonvulsant activity against clonic phase of the audiogenic seizures in DBA / 2 mice 30 min after ip administration at a dose range 10-100 uM/kg. In kind it is functional. As to conditions: 0.5 h. In outline: as §1
Data set [20] relates to Mus musculus. The data set is described as follows: Anticonvulsant activity against the maximal electroshock in Swiss mice after 45 minutes pretreatment at a dose range 33-200 uM/kg. The format is functional. An outline of the steps: as §2
Data set [21] has as its system Mus musculus. The data set is described as follows: Anticonvulsant activity against tonic phase of the audiogenic seizures in DBA / 2 mice 30 min after ip administration at a dose range 33-200 uM/kg. In kind it is functional. As to conditions: 0.5 h. In outline:
as §1

Data set [22] relates to Mus musculus. The data set can be described thus: Anticonvulsant activity against clonic phase of the audiogenic seizures in DBA / 2 mice 30 min after ip administration at a dose range 33-200 uM/kg. In kind it is functional. As to conditions: 0.5 h. An outline of the steps: as §1
Data set [23] deals with Mus musculus. The data set is described as follows: Pentylenetetrazole-induced seizures in Swiss mice after 45 min pretreatment at a dose range 33-200 uM/kg. In kind it is functional.

In the case of `COc1cc2c(cc1OC)C(c1ccc([N+](=O)[O-])cc1)=NN(C)C(=O)C2`, in [1], the Rm was determined as 0.11. The ED50 in the data set on Mus musculus [2] was > 120 µmol/kg and > 44 mg/kg; in the data set on Mus musculus [4], more than 150 µmol/kg; in the data set on Mus musculus [5], > 120 µmol/kg and > 44 mg/kg; in the data set with Mus musculus [6], more than 150 µmol/kg. The TD50 at 0.5 h in data set [3] is more than 150 µmol/kg.
Consider `COc1cc2c(cc1OC)C(c1cccc([N+](=O)[O-])c1)=NNC(=O)C2`, for which, in data set [1], the Rm is listed as -0.14. For the same compound, the ED50 is > 120 µmol/kg and > 44 mg/kg in the data set with Mus musculus [2]; more than 150 µmol/kg with Mus musculus [4]; > 120 µmol/kg and > 44 mg/kg with Mus musculus [5]; more than 150 µmol/kg in the data set with Mus musculus [6]. In data set [3], this compound returned a TD50 at 0.5 h of more than 150 µmol/kg.
Take `COc1cc2c(cc1OC)C(c1ccc(C#N)cc1)=NN(C)C(=O)C2`: the Rm in [1] is recorded as -0.031. Further, the ED50 with Mus musculus [2] was > 120 µmol/kg and > 44 mg/kg; in the data set with Mus musculus [5], > 120 µmol/kg and > 44 mg/kg. In data set [3], the TD50 at 0.5 h was more than 150 µmol/kg.
In data set [1], `COc1cc2c(cc1OC)C(c1ccc(C#N)cc1)=NN(C(C)=O)C(=O)C2` returned a Rm of -0.065. Moreover, the ED50 was > 120 µmol/kg and > 44 mg/kg in the data set with Mus musculus [2]; > 120 µmol/kg and > 44 mg/kg in the data set with Mus musculus [5]. The TD50 at 0.5 h in data set [3] was more than 150 µmol/kg.
`COc1cc2c(cc1OC)C(c1ccccc1)=NNC(=O)C2`: in [1], the Rm was -0.012. Further, the ED50 in the data set listed under Mus musculus [7] is 35.8 µmol/kg; in the data set on Mus musculus [8] it was 215 µmol/kg; with Mus musculus [9], 42.6 µmol/kg; with Mus musculus [10] it was 68.2 µmol/kg; in the data set listed under Mus musculus [11], 50.9 µmol/kg; in the data set with Mus musculus [12], 35.8 µmol/kg. Further, the ED50 is 66 µmol/kg in the data set on Mus musculus [13]; 41.3 µmol/kg in the data set listed under Mus musculus [14]; 157 µmol/kg with Mus musculus [15]; 38.2 µmol/kg in the data set listed under Mus musculus [16]; 31.8 µmol/kg and 9.41 mg/kg with Mus musculus [18]. The same compound showed a TD50 at 0.5 h in data set [3] of 142 µmol/kg. Moreover, the therapeutic index (TD50/ED50) in data set [17] came to 4.2.
For the compound `COc1cc2c(cc1OC)C(c1ccccc1)=NN(C)C(=O)C2`, the Rm in data set [1] was determined as 0. In addition, the ED50 with Mus musculus [8] is 259 µmol/kg; in the data set with Mus musculus [9], 69.6 µmol/kg; with Mus musculus [19], 37.8 µmol/kg and 11.7 mg/kg; in the data set on Mus musculus [13], 76.1 µmol/kg; in the data set on Mus musculus [15], 197 µmol/kg; in the data set with Mus musculus [4], 42.7 µmol/kg. Also, the ED50 was 89.9 µmol/kg with Mus musculus [6]; 26.7 µmol/kg and 8.28 mg/kg in the data set with Mus musculus [18]. The TD50 at 0.5 h in data set [3] was determined as 154 µmol/kg. For the same compound, the therapeutic index (TD50/ED50) in data set [17] amounted to 4.1.
In turn, `COc1cc2c(cc1OC)C(c1ccc(Cl)cc1)=NNC(=O)C2` had a Rm in [1] of 0.017. In addition, the 50% effective dose (ED50) was 115 µmol/kg with Mus musculus [20]; 75.3 µmol/kg and 24.8 mg/kg with Mus musculus [21]; 102 µmol/kg and 33.7 mg/kg in the data set on Mus musculus [22]; 145 µmol/kg in the data set with Mus musculus [23]. Moreover, the TD50 at 0.5 h in data set [3] came out at 240 µmol/kg. In [17], the therapeutic index (TD50/ED50) is 2.3.
For the compound `COc1cc2c(cc1OC)C(c1ccc(Br)cc1)=NN(C)C(=O)C2`, the Rm in [1] is on record as 0.288. Further, the ED50 is 63 µmol/kg and 24.5 mg/kg in the data set with Mus musculus [19]; 38 µmol/kg and 14.8 mg/kg with Mus musculus [18].
For `COc1cc2c(cc1OC)C(c1ccc(C#N)cc1)=NNC(=O)C2`, the Rm in data set [1] was -0.218. Besides, the ED50 with Mus musculus [2] is > 120 µmol/kg and > 44 mg/kg; with Mus musculus [4], more than 150 µmol/kg; in the data set on Mus musculus [5] it was > 120 µmol/kg and > 44 mg/kg; in the data set on Mus musculus [6] it was more than 150 µmol/kg. This compound had a TD50 at 0.5 h in data set [3] of more than 150 µmol/kg.
